Laboratory results taken from ChEMBL document CHEMBL4732237, “Discovery of 4-alkoxy-2-aryl-6,7-dimethoxyquinolines as a new class of topoisomerase I inhibitors endowed with potent in vitro anticancer activity” (2021).

Key:
Assay type in all cases: functional
SK-MEL-2 = assay: Growth inhibition of human SK-MEL-2 cells incubated for 48 hrs by sulforhodamine B assay
Outline: (§1)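 NCI five-dose screen (0.01–100 µM; five concentrations plus control). Cells grown in RPMI 1640/5% FBS/2 mM L-glutamine and preincubated 24 h, with time-zero plates TCA-fixed. Drug exposure 48 h at 37 °C, followed by SRB protein staining and reading at 515 nm. GI50 is the concentration at [(Ti-Tz)/(C-Tz)]×100 = 50.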

UACC-257 = assay: Growth inhibition of human UACC-257 cells incubated for 48 hrs by sulforhodamine B assay
Outline: (§2)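 NCI five-dose assay, with drug stocks in DMSO diluted in medium to five concentrations (10-fold or ½-log series). Cells in RPMI 1640/5% FBS were pre-incubated 24 h, and time-zero plates were TCA-fixed at drug addition. After 48 h at 37 °C, cells were TCA-fixed, SRB-stained and read at 515 nm. GI50 is from [(Ti-Tz)/(C-Tz)]×100 = 50, TGI from Ti = Tz, and LC50 from [(Ti-Tz)/Tz]×100 = -50.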

SF-295 = assay: Growth inhibition of human SF-295 cells incubated for 48 hrs by sulforhodamine B assay; outline: as §1
SK-MEL-28 = assay: Growth inhibition of human SK-MEL-28 cells incubated for 48 hrs by sulforhodamine B assay; outline: as §1
OVCAR-3 = assay: Growth inhibition of human OVCAR-3 cells incubated for 48 hrs by sulforhodamine B assay; outline: as §1
CAKI-1 = assay: Growth inhibition of human CAKI-1 cells incubated for 48 hrs by sulforhodamine B assay
Outline: (§3)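 NCI five-dose screen covering 0.01–100 µM, prepared as 10-fold or ½-log dilutions from DMSO stock. Cells in RPMI 1640 with 5% FBS were exposed for 48 h at 37 °C after 24 h preincubation. Adherent cells were fixed with TCA (final 10%) and suspension cells were settled before fixing. Stain was SRB, read at 515 nm. GI50 = 50% reduction in net protein increase versus control, with Tz taken at drug addition.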

SK-MEL-5 = assay: Growth inhibition of human SK-MEL-5 cells incubated for 48 hrs by sulforhodamine B assay; outline: as §1
SF-268 = assay: Growth inhibition of human SF-268 cells incubated for 48 hrs by sulforhodamine B assay; outline: as §1
ACHN = assay: Growth inhibition of human ACHN cells incubated for 48 hrs by sulforhodamine B assay; outline: as §3
NCI-H522 = assay: Growth inhibition of human NCI-H522 cells incubated for 48 hrs by sulforhodamine B assay; outline: as §1
M14 = assay: Growth inhibition of human M14 cells incubated for 48 hrs by sulforhodamine B assay; outline: as §3
RXF 393 = assay: Growth inhibition of human RXF 393 cells incubated for 48 hrs by sulforhodamine B assay; outline: as §1
OVCAR-5 = assay: Growth inhibition of human OVCAR-5 cells incubated for 48 hrs by sulforhodamine B assay; outline: as §1
BT-549 = assay: Growth inhibition of human BT-549 cells incubated for 48 hrs by sulforhodamine B assay; outline: as §3
T47D = assay: Growth inhibition of human T47D cells incubated for 48 hrs by sulforhodamine B assay; outline: as §2
Malme-3M = assay: Growth inhibition of human Malme-3M cells incubated for 48 hrs by sulforhodamine B assay; outline: as §1
NCI-H226 = assay: Growth inhibition of human NCI-H226 cells incubated for 48 hrs by sulforhodamine B assay; outline: as §1
U-251 = assay: Growth inhibition of human U-251 cells incubated for 48 hrs by sulforhodamine B assay; outline: as §2
LOX IMVI = assay: Growth inhibition of human LOX IMVI cells incubated for 48 hrs by sulforhodamine B assay; outline: as §3
MDA-MB-468 = assay: Growth inhibition of human MDA-MB-468 cells incubated for 48 hrs by sulforhodamine B assay; outline: as §3
IGROV-1 = assay: Growth inhibition of human IGROV-1 cells incubated for 48 hrs by sulforhodamine B assay; outline: as §3
SW-620 = assay: Growth inhibition of human SW-620 cells incubated for 48 hrs by sulforhodamine B assay; outline: as §2
NCI-H460 = assay: Growth inhibition of human NCI-H460 cells incubated for 48 hrs by sulforhodamine B assay; outline: as §1
UO-31 = assay: Growth inhibition of human UO-31 cells incubated for 48 hrs by sulforhodamine B assay; outline: as §2
OVCAR-4 = assay: Growth inhibition of human OVCAR-4 cells incubated for 48 hrs by sulforhodamine B assay; outline: as §1
SR = assay: Growth inhibition of human SR cells incubated for 48 hrs by sulforhodamine B assay; outline: as §1
CCRF-CEM = assay: Growth inhibition of human CCRF-CEM cells incubated for 48 hrs by sulforhodamine B assay; outline: as §3
NCI/ADR-RES = assay: Growth inhibition of human NCI/ADR-RES cells incubated for 48 hrs by sulforhodamine B assay; outline: as §1
PC-3 = assay: Growth inhibition of human PC-3 cells incubated for 48 hrs by sulforhodamine B assay; outline: as §1
NCI-H23 = assay: Growth inhibition of human NCI-H23 cells incubated for 48 hrs by sulforhodamine B assay; outline: as §1
HCC 2998 = assay: Growth inhibition of human HCC 2998 cells incubated for 48 hrs by sulforhodamine B assay; outline: as §3
HOP-92 = assay: Growth inhibition of human HOP-92 cells incubated for 48 hrs by sulforhodamine B assay; outline: as §3
MOLT-4 = assay: Growth inhibition of human MOLT-4 cells incubated for 48 hrs by sulforhodamine B assay; outline: as §1
HL-60(TB) = assay: Growth inhibition of human HL-60(TB) cells incubated for 48 hrs by sulforhodamine B assay
Outline: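 NCI-60 five-dose screen. Cells in RPMI 1640 with 5% FBS and 2 mM L-glutamine were plated at 5000–40,000 cells/well and preincubated 24 h at 37 °C, 5% CO2. Drugs in DMSO were given at five serial 10-fold or ½-log dilutions for 48 h. Adherent cells fixed with 10% TCA (final); suspension cells fixed after settling. SRB stained; A515. GI50 from [(Ti-Tz)/(C-Tz)]x100 = 50.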

Structure (SMILES)	GI50 (UACC-257) [µM]	GI50 (SF-295) [µM]	GI50 (SK-MEL-28) [µM]	GI50 (CAKI-1) [µM]	GI50 (SK-MEL-5) [µM]	GI50 (ACHN) [µM]	GI50 (NCI-H522) [µM]	GI50 (M14) [µM]	GI50 (RXF 393) [µM]	GI50 (OVCAR-5) [µM]	GI50 (BT-549) [µM]	GI50 (T47D) [µM]	GI50 (Malme-3M) [µM]	GI50 (NCI-H226) [µM]	GI50 (U-251) [µM]	GI50 (LOX IMVI) [µM]	TGI (LOX IMVI) [µM]	GI50 (MDA-MB-468) [µM]	GI50 (IGROV-1) [µM]	GI50 (SW-620) [µM]	further results
COc1cc2nc(-c3ccc(Cl)cc3)cc(OCCCN3CCCCC3)c2cc1OC	1.92	1.21	1.45	0.287	1.1	2.45	3.28	0.412	1.08	1.16	1.43	1.31	1.74	1.12	1.89	0.189	0.435	1.39	0.838	3.09	GI50 (SK-MEL-2): 2.75 µM; GI50 (OVCAR-3): 3.23 µM; GI50 (SF-268): 3.2 µM; GI50 (NCI-H460): 0.842 µM; GI50 (UO-31): 1.87 µM; GI50 (OVCAR-4): 3.85 µM; GI50 (SR): 0.373 µM; GI50 (CCRF-CEM): 2.79 µM; GI50 (NCI/ADR-RES): 0.898 µM; GI50 (PC-3): 1.74 µM; GI50 (NCI-H23): 2.95 µM; GI50 (HCC 2998): 2.34 µM; GI50 (HOP-92): 1.02 µM; GI50 (MOLT-4): 2.04 µM
COc1cc2nc(-c3ccc(C(F)(F)F)cc3)cc(OCCCN3CCCCC3)c2cc1OC	1.7	0.53	1.26	0.272	0.325	1.2	2.44	0.327	1.09	0.71	1.48	0.454	1.26	0.37	1.1	0.162	0.355	1.03	0.651	2.91	GI50 (SK-MEL-2): 2.64 µM; GI50 (OVCAR-3): 2.44 µM; TGI (SK-MEL-5): 1.2 µM; GI50 (SF-268): 3.76 µM; GI50 (NCI-H460): 0.595 µM; GI50 (HL-60(TB)): 2.91 µM; GI50 (UO-31): 2 µM; GI50 (OVCAR-4): 2.91 µM; GI50 (SR): 0.193 µM; GI50 (CCRF-CEM): 1.83 µM; GI50 (NCI/ADR-RES): 0.522 µM; GI50 (PC-3): 1.34 µM; GI50 (NCI-H23): 1.91 µM; GI50 (HCC 2998): 1.28 µM; GI50 (HOP-92): 0.678 µM; GI50 (MOLT-4): 1.7 µM
COc1cc2nc(-c3ccc(C(F)(F)F)cc3)cc(OCCCN3CCOCC3)c2cc1OC	1.67	0.349	1.44	0.167	0.288	2.01	2.52	0.355	0.706	1.92	5	0.654	1.38	0.406	1.4	0.141	0.324	1.24	0.83	3.51	GI50 (SK-MEL-2): 3.32 µM; GI50 (OVCAR-3): 3.73 µM; GI50 (SF-268): 5.7 µM; GI50 (NCI-H460): 0.639 µM; GI50 (HL-60(TB)): 9.58 µM; GI50 (UO-31): 1.77 µM; GI50 (OVCAR-4): 10.3 µM; GI50 (SR): 0.242 µM; GI50 (CCRF-CEM): 2.79 µM; GI50 (NCI/ADR-RES): 0.64 µM; GI50 (PC-3): 2.19 µM; GI50 (NCI-H23): 2.36 µM; GI50 (HCC 2998): 1.41 µM; GI50 (HOP-92): 1 µM; GI50 (MOLT-4): 2.51 µM
COc1cc2nc(-c3ccc(Cl)cc3)cc(OCCCN3CCC(O)CC3)c2cc1OC	2.06	1.66	1.49	0.416	1.27	2.43	2.19	0.591	1.22	1.16	2.79	2.26	1.89	1.39	2.81	0.227	0.589	1.56	0.923	3.05	GI50 (SK-MEL-2): 2.07 µM; GI50 (OVCAR-3): 3.24 µM; GI50 (SF-268): 3.36 µM; GI50 (NCI-H460): 0.955 µM; GI50 (HL-60(TB)): 4.27 µM; GI50 (UO-31): 1.72 µM; GI50 (OVCAR-4): 4.34 µM; GI50 (SR): 0.373 µM; GI50 (CCRF-CEM): 2.65 µM; GI50 (NCI/ADR-RES): 0.925 µM; GI50 (PC-3): 2.02 µM; GI50 (NCI-H23): 2.83 µM; GI50 (HCC 2998): 1.95 µM; GI50 (HOP-92): 1.25 µM; GI50 (MOLT-4): 1.8 µM
COc1cc2nc(-c3ccc(Cl)cc3)cc(OCCCN3CCOCC3)c2cc1OC	1.92	1.08	1.52	0.305	0.832	3.64	2.17	0.545	1.12	1.58	2.59	1.96	2.01	0.997	1.92	0.217	0.592	1.83	0.99	3.57	GI50 (NCI-H460): 0.958 µM; GI50 (UO-31): 1.78 µM; GI50 (SR): 0.414 µM; GI50 (CCRF-CEM): 3.35 µM; GI50 (NCI/ADR-RES): 1.15 µM; GI50 (PC-3): 2.63 µM; GI50 (HCC 2998): 1.97 µM; GI50 (HOP-92): 1.36 µM; GI50 (MOLT-4): 2.85 µM
